Laboratory results as given in ChEMBL document CHEMBL1629579, “Correlating echinocandin MIC and kinetic inhibition of fks1 mutant glucan synthases for Candida albicans: implications for interpretive breakpoints” (Antimicrob Agents Chemother, 2009).
In brackets after ≈: the same amount, converted by molar mass. Numbered stars: 1 amine (or outer) side, 2 acyl side, 3 side chain; on linkers, the order of the positions; unused ones are H or OH. Bridge positions count the residues as written; N and C are the ends. Square brackets hold non-standard residues; d marks the D form. Peptide text beside a SMILES is read from it. * marks the point of attachment. hTyr(3S-OH,4S-OH,3'-OSO3H) = N[C@H](C(=O)O)[C@H](O)[C@@H](O)c1ccc(O)c(OS(=O)(=O)O)c1; pTerphenylCO(4''-OnC5H11) = CCCCCOc1ccc(-c2ccc(-c3ccc(C(=O)*)cc3)cc2)cc1; Orn(4R-OH,5R-OH) = O=C([C@H](C[C@@H](O)[C@@H](O)N[*:3])N[*:1])[*:2]; hTyr(3S-OH,4S-OH) = N[C@H](C(=O)O)[C@H](O)[C@@H](O)c1ccc(O)cc1; Pro(3S-OH,4S-Me) = C[C@H]1CN[C@H](C(=O)O)[C@H]1O; X1 = CCCCCOc1ccc(-c2cc(-c3ccc(C(=O)*)cc3)no2)cc1; Gln(3R-OH) = NC(=O)C[C@@H](O)[C@H](N)C(=O)O; Hyp = O=C(O)[C@@H]1C[C@@H](O)CN1

Legend:
[1] = test system: Candida albicans; assay: Activity at Candida albicans 90028 1,3-beta-D-glucan synthase subunit FKS1p
Method in brief: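 Glucan synthase from cells grown at 37°C with vigorous shaking to early stationary phase in YPD. Membrane enzyme enriched by product entrapment. Serial echinocandin dilutions; ANF controls held 1% DMSO. Reaction started by adding enzyme, run 60 min at 25°C in a filtration polymerization assay, stopped on ice. IC50 from a variable-slope sigmoidal fit; means of three repetitions on separate days.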

[2] = Inhibition of Candida albicans 121 1,3-beta-D-glucan synthase subunit FKS1p G4082A mutant
Method in brief: (§1)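 Enzyme is product-entrapped 1,3-β-D-glucan synthase, enriched from membranes of each strain grown at 37°C with shaking in YPD broth to early stationary phase. Filtration polymerization assay uses [3H]UDPG, started by adding enzyme and run 60 min at 25°C. Echinocandins are added as serial dilutions, with 1% DMSO controls for anidulafungin. IC50 is from a variable-slope sigmoidal fit; values are triplicate arithmetic means.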

[3] = test system: Candida albicans; assay: Activity at Candida albicans 122 1,3-beta-D-glucan synthase subunit FKS1p C1946A mutant
Method in brief: (§2)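 Product-entrapped 1,3-β-D-glucan synthase from cells grown in YPD at 37°C to early stationary phase. Wells held 50 mM HEPES pH 7.5, 10% glycerol, 1.5 mg/ml BSA, 25 mM KF, 1 mM EDTA, 25 μM GTP-γ-S, 1 μg enzyme and [3H]UDPG (0.015–2 mM). Reactions ran 60 min at 25°C. Vmax and Km came from Lineweaver-Burke plots, in triplicate.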

[4] = test system: Candida albicans; assay: Selectivity ratio of Ki for Candida albicans 194 1,3-beta-D-glucan synthase subunit FKS1p C1934T/G4082R mutant to Ki for Candida albicans SC5314 wild type 1,3-beta-D-glucan synthase subunit FKS1p
[5] = test system: Candida albicans; assay: Activity at Candida albicans 2762 1,3-beta-D-glucan synthase subunit FKS1p T1922C mutant; method in brief: as §2
[6] = test system: Candida albicans; assay: Selectivity ratio of Ki for Candida albicans A15-10 1,3-beta-D-glucan synthase subunit FKS1p T1933C mutant to Ki for Candida albicans SC5314 wild type 1,3-beta-D-glucan synthase subunit FKS1p
[7] = test system: Candida albicans; assay: Selectivity ratio of Ki for Candida albicans 90 1,3-beta-D-glucan synthase subunit FKS1p G4082R mutant to Ki for Candida albicans SC5314 wild type 1,3-beta-D-glucan synthase subunit FKS1p
[8] = test system: Candida albicans; assay: Selectivity ratio of Ki for Candida albicans 121 1,3-beta-D-glucan synthase subunit FKS1p G4082A mutant to Ki for Candida albicans SC5314 wild type 1,3-beta-D-glucan synthase subunit FKS1p
[9] = test system: Candida albicans; assay: Selectivity ratio of Ki for Candida albicans 2762 1,3-beta-D-glucan synthase subunit FKS1p T1922C mutant to Ki for Candida albicans SC5314 wild type 1,3-beta-D-glucan synthase subunit FKS1p
[10] = test system: Candida albicans; assay: Activity at Candida albicans 149 1,3-beta-D-glucan synthase subunit FKS1p G1942T mutant; method in brief: as §2
[11] = test system: Candida albicans; assay: Selectivity ratio of Ki for Candida albicans 205 1,3-beta-D-glucan synthase subunit FKS1p T1933C mutant to Ki for Candida albicans SC5314 wild type 1,3-beta-D-glucan synthase subunit FKS1p
[12] = test system: Candida albicans; assay: Antimicrobial activity against Candida albicans 1002 by M27-A3 method; type: functional
Method in brief: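 Broth microdilution per CLSI M27-A3 in RPMI 1640, with and without 50% human serum, in triplicate. C. krusei ATCC 6258 and C. parapsilosis ATCC 22019 served as quality-control strains. MIC reported as arithmetic mean of three repetitions on separate days.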

[13] = test system: Candida albicans; assay: Selectivity ratio of Ki for Candida albicans 85 1,3-beta-D-glucan synthase subunit FKS1p C1934T mutant to Ki for Candida albicans SC5314 wild type 1,3-beta-D-glucan synthase subunit FKS1p
[14] = test system: Candida albicans; assay: Antimicrobial activity against Candida albicans 177 harboring FKS1 T1922C mutant gene and FKS1 hotspot1 F641S mutant gene by M27-A3 method; type: functional
Method in brief: (§3)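 Broth microdilution per CLSI M27-A3 in RPMI 1640, done in triplicate on three separate days. Each strain was tested with and without 50% human serum. C. krusei ATCC 6258 and C. parapsilosis ATCC 22019 served as QC strains. Arithmetic means are reported, and geometric means were used for comparison.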

[15] = test system: Candida albicans; assay: Antimicrobial activity against Candida albicans 149 harboring FKS1 G1942T mutant gene and FKS1 hotspot1 D648Y mutant gene by M27-A3 method in presence of 50% human serum; type: functional; method in brief: as §3
[16] = test system: Candida albicans; assay: Antimicrobial activity against Candida albicans 3795 by M27-A3 method in presence of 50% human serum; type: functional; method in brief: as §3
[17] = test system: Candida albicans; assay: Selectivity ratio of Ki for Candida albicans 177 1,3-beta-D-glucan synthase subunit FKS1p T1922C mutant to Ki for Candida albicans SC5314 wild type 1,3-beta-D-glucan synthase subunit FKS1p
[18] = Inhibition of Candida albicans 177 1,3-beta-D-glucan synthase subunit FKS1p T1922C mutant; method in brief: as §1
[19] = Inhibition of Candida albicans A15 1,3-beta-D-glucan synthase subunit FKS1p T1933Y mutant; method in brief: as §1
[20] = test system: Candida albicans; assay: Antimicrobial activity against Candida albicans 3107 by M27-A3 method in presence of 50% human serum; type: functional; method in brief: as §3
[21] = test system: Candida albicans; assay: Antimicrobial activity against Candida albicans 119 harboring FKS1 T1921C mutant gene and FKS1 hotspot1 F641L mutant gene by M27-A3 method in presence of 50% human serum; type: functional; method in brief: as §3
[22] = test system: Candida albicans; assay: Activity at Candida albicans 205 1,3-beta-D-glucan synthase subunit FKS1p T1933C mutant; method in brief: as §2
[23] = test system: Candida albicans; assay: Selectivity ratio of Ki for Candida albicans A15 1,3-beta-D-glucan synthase subunit FKS1p T1933Y mutant to Ki for Candida albicans SC5314 wild type 1,3-beta-D-glucan synthase subunit FKS1p
[24] = test system: Candida albicans; assay: Antimicrobial activity against Candida albicans 5415 harboring FKS1 T1933C mutant gene and FKS1 hotspot1 S645P mutant gene by M27-A3 method in presence of 50% human serum; type: functional; method in brief: as §3
[25] = test system: Candida albicans; assay: Antimicrobial activity against Candida albicans A15-10 harboring FKS1 T1933C mutant gene and FKS1 hotspot1 S645P mutant gene by M27-A3 method; type: functional; method in brief: as §3
[26] = test system: Candida albicans; assay: Selectivity ratio of Ki for Candida albicans 122 1,3-beta-D-glucan synthase subunit FKS1p C1946A mutant to Ki for Candida albicans SC5314 wild type 1,3-beta-D-glucan synthase subunit FKS1p
[27] = Inhibition of Candida albicans SC5314 1,3-beta-D-glucan synthase subunit FKS1p; method in brief: as §1
[28] = test system: Candida albicans; assay: Antimicrobial activity against Candida albicans 36082 by M27-A3 method in presence of 50% human serum; type: functional; method in brief: as §3
[29] = test system: Candida albicans; assay: Antimicrobial activity against Candida albicans 90028 by M27-A3 method in presence of 50% human serum; type: functional; method in brief: as §3

Structure (SMILES) | Km [1] [µM] | Vmax [1] [nmol/min] | IC50 [2] [µg/mL] | Ki [2] [µg/mL] | Km [3] [µM] | Vmax [3] [nmol/min] | Km [5] [µM] | Vmax [5] [nmol/min] | Km [10] [µM] | Vmax [10] [nmol/min] | MIC [12] [µg/mL] | MIC [14] [µg/mL] | MIC [15] [µg/mL] | MIC [16] [µg/mL] | IC50 [18] [µg/mL] | Ki [18] [µg/mL] | IC50 [19] [µg/mL] | MIC [20] [µg/mL] | MIC [21] [µg/mL] | Km [22] [µM] | also measured
CCCCCOc1ccc(-c2ccc(-c3ccc(C(=O)N[C@H]4C[C@@H](O)[C@@H](O)NC(=O)[C@@H]5[C@@H](O)[C@@H](C)CN5C(=O)[C@H]([C@@H](C)O)NC(=O)[C@H]([C@H](O)[C@@H](O)c5ccc(O)cc5)NC(=O)[C@@H]5C[C@@H](O)CN5C(=O)[C@H]([C@@H](C)O)NC4=O)cc3)cc2)cc1 [ANIDULAFUNGIN] ({pTerphenylCO(4''-OnC5H11)}-[Orn(4R-OH,5R-OH)]T[Hyp][hTyr(3S-OH,4S-OH)]T[Pro(3S-OH,4S-Me)]; lactam 1-C) | 67 | 4.71 | 0.07599 (≈ 0.0666 µM) | 0.08457 (≈ 0.0742 µM) | 152 | 1.95 | 108 | 3.57 | 32 | 1.22 | 0.06 (≈ 0.0526 µM) | 0.83 (≈ 0.728 µM) | 4 | 0.44 | 2.622 (≈ 2.3 µM) | 4.34233 (≈ 3.81 µM) | 0.1287 (≈ 0.113 µM) | 0.25 | 2 | 116 | Ratio Ki [4]: > 100; Ratio Ki [6]: > 100; Ratio Ki [7]: > 100; Ratio Ki [8]: > 100; Ratio Ki [9]: > 100; Ratio Ki [11]: > 100; Ratio Ki [13]: > 100; Ratio Ki [17]: > 100; Vmax [22]: 5.54 nmol/min; Ratio Ki [23]: > 100; MIC [24]: 8 µg/mL; MIC [25]: 4 µg/mL (≈ 3.51 µM); Ratio Ki [26]: > 100; IC50 [27]: 0.00089 µg/mL (≈ 0.000781 µM); Ki [27]: 0.00133 µg/mL (≈ 0.00117 µM); MIC [28]: 0.12 µg/mL; MIC [29]: 0.25 µg/mL
CC[C@H](C)C[C@H](C)CCCCCCCCC(=O)N[C@H]1C[C@@H](O)[C@@H](NCCN)NC(=O)[C@@H]2[C@@H](O)CCN2C(=O)[C@H]([C@H](O)CCN)NC(=O)[C@H]([C@H](O)[C@@H](O)c2ccc(O)cc2)NC(=O)[C@@H]2C[C@@H](O)CN2C(=O)[C@H]([C@@H](C)O)NC1=O [CASPOFUNGIN] | 67 | 4.71 | 0.03372 (≈ 0.0308 µM) | 0.308 (≈ 0.282 µM) | 152 | 1.95 | 108 | 3.57 | 32 | 1.22 | 0.33 (≈ 0.302 µM) | 4 (≈ 3.66 µM) | 4 | 0.5 | 1.091 (≈ 0.998 µM) | 1.8176 (≈ 1.66 µM) | 0.2181 (≈ 0.199 µM) | 0.33 | 8 | 116 | Vmax [22]: 5.54 nmol/min; MIC [24]: 8 µg/mL; MIC [25]: 8 µg/mL (≈ 7.32 µM); Ki [27]: 0.00297 µg/mL (≈ 0.00272 µM); MIC [28]: 0.25 µg/mL; MIC [29]: 0.25 µg/mL
CCCCCOc1ccc(-c2cc(-c3ccc(C(=O)N[C@H]4C[C@@H](O)[C@@H](O)NC(=O)[C@@H]5[C@@H](O)[C@@H](C)CN5C(=O)[C@H]([C@H](O)CC(N)=O)NC(=O)[C@H]([C@H](O)[C@@H](O)c5ccc(O)c(OS(=O)(=O)O)c5)NC(=O)[C@@H]5C[C@@H](O)CN5C(=O)[C@H]([C@@H](C)O)NC4=O)cc3)no2)cc1 [MICAFUNGIN] (X1-[Orn(4R-OH,5R-OH)]T[Hyp][hTyr(3S-OH,4S-OH,3'-OSO3H)][Gln(3R-OH)][Pro(3S-OH,4S-Me)]; lactam 1-C) | 67 | 4.71 | 0.4982 (≈ 0.392 µM) | 0.84048 (≈ 0.662 µM) | 152 | 1.95 | 108 | 3.57 | 32 | 1.22 | 0.04 (≈ 0.0315 µM) | 1 (≈ 0.787 µM) | 4 | 0.5 | 1.441 (≈ 1.13 µM) | 4.40423 (≈ 3.47 µM) | 0.1773 (≈ 0.14 µM) | 0.5 | 8 | 116 | Vmax [22]: 5.54 nmol/min; MIC [24]: 8 µg/mL; MIC [25]: 4 µg/mL (≈ 3.15 µM); IC50 [27]: 0.0582 µg/mL (≈ 0.0458 µM); Ki [27]: 0.02747 µg/mL (≈ 0.0216 µM); MIC [28]: 1 µg/mL; MIC [29]: 0.5 µg/mL
